“And” between values parts separate entries of the source, which are not always exact repeats. Equal values may be shown once.
Columns and labels:
[1] = test system: U2OS; experiment: Multiplex assay against U2OS; format: toxicity, cell-based; conditions: human, number of replicates 2
How it was run: (§1)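 With compound added, live cells were imaged on a CQ1 microscope at 37°C and 5% CO2; staining with Hoechst33342, BioTracker Green Microtubule Cytoskeleton Dye, MitoTracker Red and Annexin V Alexa Fluor 680 had been done at seeding. The CellPathfinder machine-learning gating scheme split cells into Hoechst high-intensity objects or normal cells, normal cells into healthy, pyknosed or fragmented nuclei, and pyknosed cells into mitotic or apoptotic. The tubulin, mitochondrial-mass and membrane-permeability phenotypes are per cents of healthy-nucleus cells.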

[2] = test system: Fibroblast; experiment: Multiplex assay against human fibroblast; format: toxicity, cell-based; conditions: number of replicates 2; how it was run: as §1
[3] = 24 h, 10 µM, compound concentration 10 uM
[4] = 48 h, 1 µM, compound concentration 1 uM
[5] = 48 h, 10 µM, compound concentration 10 uM
[6] = 12 h, 1 µM, compound concentration 1 uM
[7] = 12 h, 10 µM, compound concentration 10 uM
[8] = 24 h, 1 µM, compound concentration 1 uM

SMILES: CCc1ncnc(N2CCN(C(C)=O)CC2)c1C#Cc1ccc(N)nc1.Cl.Cl
- Population Apoptotic (%) [1, 3]: 40% and 73%
- Population Fragmented Nuclei (%) [1, 3]: 16% and 12%
- Population Healthy Nuclei (%) [1, 3]: 67% and 71%
- Population Hoechst High Intensity Objects (%) [1, 3]: 0%
- Population Membrane Permeable-Phenotype (%) [1, 3]: 4% and 2%
- Population Mitochondria Different-Phenotype (%) [1, 3]: 2% and 5%
- Population Mitotic Cells (%) [1, 3]: 60% and 26%
- Population Normal (%) [1, 3]: 100% and 99%
- Population Pyknosed Nuclei (%) [1, 3]: 16%
- Population Tubulin-Different-Phenotype (%) [1, 3]: 88% and 60%
- Population Apoptotic (%) [1, 4]: 77% and 69%
- Population Healthy Nuclei (%) [1, 4]: 72% and 82%
- Population Hoechst High Intensity Objects (%) [1, 4]: 0%
- Population Membrane Permeable-Phenotype (%) [1, 4]: 0% and 2%
- Population Mitochondria Different-Phenotype (%) [1, 4]: 0%
- Population Mitotic Cells (%) [1, 4]: 22% and 30%
- Population Normal (%) [1, 4]: 100%
- Population Pyknosed Nuclei (%) [1, 4]: 12% and 13%
- Population Tubulin-Different-Phenotype (%) [1, 4]: 75% and 93%
- Population Apoptotic (%) [1, 5]: 70% and 84%
- Population Fragmented Nuclei (%) [1, 5]: 16% and 6%
- Population Healthy Nuclei (%) [1, 5]: 32% and 66%
- Population Hoechst High Intensity Objects (%) [1, 5]: 0%
- Population Membrane Permeable-Phenotype (%) [1, 5]: 5% and 4%
- Population Mitochondria Different-Phenotype (%) [1, 5]: 5% and 8%
- Population Mitotic Cells (%) [1, 5]: 30% and 15%
- Population Normal (%) [1, 5]: 100%
- Population Pyknosed Nuclei (%) [1, 5]: 50% and 27%
- Population Tubulin-Different-Phenotype (%) [1, 5]: 89% and 72%
- Population Apoptotic (%) [2, 6]: 39% and 41%
- Population Fragmented Nuclei (%) [2, 6]: 26% and 16%
- Population Healthy Nuclei (%) [2, 6]: 48% and 55%
- Population Hoechst High Intensity Objects (%) [2, 6]: 0%
- Population Membrane Permeable-Phenotype (%) [2, 6]: 8% and 9%
- Population Mitochondria Different-Phenotype (%) [2, 6]: 1% and 2%
- Population Mitotic Cells (%) [2, 6]: 60% and 58%
- Population Normal (%) [2, 6]: 99%
- Population Pyknosed Nuclei (%) [2, 6]: 24% and 28%
- Population Tubulin-Different-Phenotype (%) [2, 6]: 20% and 15%
- Total Cell Count [2, 6]: 278 and 215
- Population Apoptotic (%) [2, 7]: 47%
- Population Fragmented Nuclei (%) [2, 7]: 19% and 25%
- Population Healthy Nuclei (%) [2, 7]: 53% and 54%
- Population Hoechst High Intensity Objects (%) [2, 7]: 0%
- Population Membrane Permeable-Phenotype (%) [2, 7]: 4% and 8%
- Population Mitochondria Different-Phenotype (%) [2, 7]: 4% and 0%
- Population Mitotic Cells (%) [2, 7]: 52%
- Population Normal (%) [2, 7]: 100%
- Population Pyknosed Nuclei (%) [2, 7]: 26% and 19%
- Population Tubulin-Different-Phenotype (%) [2, 7]: 41% and 42%
- Total Cell Count [2, 7]: 180 and 245
- Population Apoptotic (%) [2, 8]: 53% and 46%
- Population Fragmented Nuclei (%) [2, 8]: 28% and 10%
- Population Healthy Nuclei (%) [2, 8]: 46% and 64%
- Population Hoechst High Intensity Objects (%) [2, 8]: 1% and 0%
- Population Membrane Permeable-Phenotype (%) [2, 8]: 12% and 4%
- Population Mitochondria Different-Phenotype (%) [2, 8]: 0% and 1%
- Population Mitotic Cells (%) [2, 8]: 46% and 53%
- Population Normal (%) [2, 8]: 98% and 99%
- Population Pyknosed Nuclei (%) [2, 8]: 25% and 24%
- Population Tubulin-Different-Phenotype (%) [2, 8]: 12% and 9%
- Total Cell Count [2, 8]: 259 and 210
- Population Apoptotic (%) [2, 3]: 65% and 63%
- Population Fragmented Nuclei (%) [2, 3]: 18% and 31%
- Population Healthy Nuclei (%) [2, 3]: 51% and 55%
- Population Hoechst High Intensity Objects (%) [2, 3]: 0%
- Population Membrane Permeable-Phenotype (%) [2, 3]: 4% and 6%
- Population Mitochondria Different-Phenotype (%) [2, 3]: 5% and 0%
- Population Mitotic Cells (%) [2, 3]: 34% and 36%
- Population Normal (%) [2, 3]: 100% and 99%
- Population Pyknosed Nuclei (%) [2, 3]: 29% and 12%
- Population Tubulin-Different-Phenotype (%) [2, 3]: 37% and 27%
- Total Cell Count [2, 3]: 176 and 264
- Population Apoptotic (%) [2, 4]: 48% and 54%
- Population Fragmented Nuclei (%) [2, 4]: 28% and 14%
- Population Healthy Nuclei (%) [2, 4]: 58% and 75%
- Population Hoechst High Intensity Objects (%) [2, 4]: 1% and 0%
- Population Membrane Permeable-Phenotype (%) [2, 4]: 5% and 6%
- Population Mitochondria Different-Phenotype (%) [2, 4]: 0%
- Population Mitotic Cells (%) [2, 4]: 51% and 45%
- Population Normal (%) [2, 4]: 98% and 99%
- Population Pyknosed Nuclei (%) [2, 4]: 12% and 10%
- Population Tubulin-Different-Phenotype (%) [2, 4]: 10% and 7%
- Total Cell Count [2, 4]: 259 and 219
- Population Apoptotic (%) [2, 5]: 62% and 68%
- Population Fragmented Nuclei (%) [2, 5]: 13% and 21%
- Population Healthy Nuclei (%) [2, 5]: 63% and 67%
- Population Hoechst High Intensity Objects (%) [2, 5]: 0%
- Population Membrane Permeable-Phenotype (%) [2, 5]: 5% and 1%
- Population Mitochondria Different-Phenotype (%) [2, 5]: 8% and 0%
- Population Mitotic Cells (%) [2, 5]: 37% and 32%
- Population Normal (%) [2, 5]: 100%
- Population Pyknosed Nuclei (%) [2, 5]: 22% and 10%
- Population Tubulin-Different-Phenotype (%) [2, 5]: 36% and 25%
- Total Cell Count [2, 5]: 163 and 231
